# Results reported in ChEMBL document CHEMBL2062365, “Suppressive effects of coumarins from Mammea siamensis on inducible nitric oxide synthase expression in RAW264.7 cells” (Bioorg Med Chem, 2012).
# Activity calls are given as the source filed them. The calls are words filed in the database; no cut-off is given here.
# Experiments:
# [1] = system: RAW264.7; assay: Antiinflammatory activity in mouse RAW264.7 cells assessed as inhibition of LPS-induced NO production at 10 uM incubated for 10 mins prior to LPS-challenge measured after 18 hrs by Griess method relative to control; type: functional
# In short: (§1)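 RAW264.7 cells (DMEM, 10% FBS, 37 °C, 5% CO2) seeded at 2.5 × 10^5 cells/well. After 6 h, nonadherent cells were washed off. Adherent cells were exposed to test compound for 10 min, then to LPS (E. coli 055:B5, final 10 µg/mL) for 18 h. Supernatant nitrite was measured by Griess reaction. Inhibition % = (A−B)/(A−C)×100, with C as the no-LPS control. IC50 was read graphically; N = 4, mean ± SEM. CAPE was the reference.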
# [2] = system: RAW264.7; assay: Antiinflammatory activity in mouse RAW264.7 cells assessed as inhibition of LPS-induced NO production at 30 uM incubated for 10 mins prior to LPS-challenge measured after 18 hrs by Griess method relative to control; type: functional; in short: as §1
# [3] = system: RAW264.7; assay: Antiinflammatory activity in mouse RAW264.7 cells assessed as inhibition of LPS-induced NO production incubated for 10 mins prior to LPS-challenge measured after 18 hrs by Griess method; type: functional, cell-based; in short: as §1
# [4] = Cytotoxicity against mouse RAW264.7 cells assessed as cell viability at 10 uM after 18 hrs by MTT assay; type: cell-based; conditions: read-out: Activity
# In short: (§2)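 MTT viability assay. RAW264.7 cells seeded at 1.0 × 10^5 cells/well; after 6 h, nonadherent cells were washed off. Adherent cells were cultured with test compound for 18 h. MTT (5 mg/mL in PBS) was added for 2 h at 37 °C. Formazan was dissolved in isopropanol with 0.04 M HCl and OD read at 570 nm (reference 655 nm).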
# [5] = system: RAW264.7; assay: Antiinflammatory activity in mouse RAW264.7 cells assessed as inhibition of LPS-induced NO production at 3 uM incubated for 10 mins prior to LPS-challenge measured after 18 hrs by Griess method relative to control
# [6] = system: RAW264.7; assay: Antiinflammatory activity in mouse RAW264.7 cells assessed as inhibition of LPS-induced NO production at 1 uM incubated for 10 mins prior to LPS-challenge measured after 18 hrs by Griess method relative to control; type: functional; in short: as §1
# [7] = Cytotoxicity against mouse RAW264.7 cells assessed as cell viability at 3 uM after 18 hrs by MTT assay; type: cell-based; conditions: read-out: Activity; in short: as §2
# [8] = Cytotoxicity against mouse RAW264.7 cells assessed as cell viability at 30 uM after 18 hrs by MTT assay; type: cell-based; conditions: read-out: Activity; in short: as §2
# [9] = system: RAW264.7; assay: Antiinflammatory activity in mouse RAW264.7 cells assessed as inhibition of LPS-induced NO production at 10 uM relative to control; type: functional; in short: as §1
# [10] = system: RAW264.7; assay: Antiinflammatory activity in mouse RAW264.7 cells assessed as inhibition of LPS-induced NO production at 100 uM relative to control; type: functional; in short: as §1
# [11] = target: T1, Signal transducer and activator of transcription 1 (Mus musculus) (UniProt P42225); assay: Inhibition of STAT1 phosphorylation in LPS-induced mouse RAW264.7 cells incubated for 10 mins prior to LPS-challenge measured after 30 mins by Western blot analysis; type: cell-based
# T1 sequence (whole entry): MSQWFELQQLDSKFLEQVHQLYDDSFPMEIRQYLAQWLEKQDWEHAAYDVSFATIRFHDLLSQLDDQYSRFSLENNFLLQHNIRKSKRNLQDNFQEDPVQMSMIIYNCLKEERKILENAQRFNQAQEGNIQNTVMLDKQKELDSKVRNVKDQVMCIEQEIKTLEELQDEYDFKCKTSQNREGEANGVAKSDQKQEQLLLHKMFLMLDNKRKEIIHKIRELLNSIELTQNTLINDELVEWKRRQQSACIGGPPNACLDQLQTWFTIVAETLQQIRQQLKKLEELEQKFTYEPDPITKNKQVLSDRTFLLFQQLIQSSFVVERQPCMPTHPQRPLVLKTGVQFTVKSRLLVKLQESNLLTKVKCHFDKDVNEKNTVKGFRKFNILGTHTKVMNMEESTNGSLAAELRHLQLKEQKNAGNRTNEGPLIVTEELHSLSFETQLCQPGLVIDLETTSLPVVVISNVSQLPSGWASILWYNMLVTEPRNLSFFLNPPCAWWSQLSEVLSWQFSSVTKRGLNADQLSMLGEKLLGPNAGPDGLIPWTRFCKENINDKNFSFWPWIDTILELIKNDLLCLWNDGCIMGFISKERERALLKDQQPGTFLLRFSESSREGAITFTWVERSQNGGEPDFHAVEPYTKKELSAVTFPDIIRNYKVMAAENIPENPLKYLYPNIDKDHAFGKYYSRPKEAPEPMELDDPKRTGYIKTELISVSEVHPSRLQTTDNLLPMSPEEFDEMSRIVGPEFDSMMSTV
# In short: (§3)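 RAW264.7 cells (5.0 × 10^6/well) adhered for 6 h. Compound was added for 10 min, then LPS (final 10 µg/mL) for 30 min. BCA-normalized lysates, 25 µg/lane, were run on 10% SDS–PAGE and transferred to PVDF. Phospho-proteins (p-JNK, p-p38, p-STAT1 Ser727) were blocked in Blocking One-P, others (NF-κB p65) in Blocking One. Primary antibodies 1:1000 for 1 h at rt; detection by ECL.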
# [12] = target: MAP kinase p38 (Mus musculus) (UniProt P47811+O08911+Q9WUI1+Q9Z1B7); assay: Inhibition of p38 phosphorylation in LPS-induced mouse RAW264.7 cells at 1 to 30 uM incubated for 10 mins prior to LPS-challenge measured after 30 mins by Western blot analysis; type: cell-based; in short: as §3
# [13] = system: RAW264.7; assay: Antiinflammatory activity in mouse RAW264.7 cells assessed as inhibition of LPS-induced iNOS expression at 1 to 30 uM incubated for 10 mins prior to LPS-challenge measured after 12 hrs by Western blot analysis; type: functional, cell-based
# In short: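 RAW264.7 cells (5.0 × 10^6/well, 6-well) adhered for 6 h. Compound was added for 10 min, then LPS (final 10 µg/mL) for 12 h. Lysates were sonicated and normalized by BCA. 50 µg protein/lane was run on 10% SDS–PAGE and transferred to PVDF. Blots were probed for iNOS and β-actin (primary 1:1000, HRP secondary 1:5000) and detected by ECL.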
# [14] = system: RAW264.7; assay: Inhibition of SAPK/JNK phosphorylation in LPS-induced mouse RAW264.7 cells at 1 to 30 uM incubated for 10 mins prior to LPS-challenge measured after 30 mins by Western blot analysis; type: cell-based; in short: as §3
SMILES,IC50 [3] [µM],inhibition [11],inhibition [12],inhibition at 10 µM [1] [%],inhibition at 30 µM [2] [%],"viability at 18 h, 10 µM [4] [%]",inhibition at 3 µM [5] [%],inhibition at 1 µM [6] [%],"viability at 18 h, 3 µM [7] [%]","viability at 18 h, 30 µM [8] [%]",inhibition at 10 µM [9] [%],inhibition at 100 µM [10] [%],inhibition [13],inhibition [14]
CCCc1cc(=O)oc2c3c(c(C(=O)C(C)CC)c(O)c12)OC(C)(C)C=C3 (stereo not drawn),> 30,–,–,10.6,13.3,–,–,–,–,–,–,–,–,–
CCCC(=O)c1c2c(c3oc(=O)cc(CCC)c3c1O)C=CC(C)(C)O2,> 30,–,–,9.9,13.8,–,–,–,–,–,–,–,–,–
CCC(C)C(=O)c1c(O)c(CC=C(C)C)c(O)c2c([C@H](CC)OC(C)=O)cc(=O)oc12 (stereo partly drawn),7.9,–,–,50.5,89.1,29.9,24.2,-1.5,55.3,11,–,–,–,–
Nc1n[nH]c2nnc(-c3c(-c4ccccc4)nn4ccccc34)cc12,–,–,–,–,–,–,–,–,–,–,7.2,–,–,–
COc1cccc(-c2cc(=O)c3ccccc3o2)c1N,–,–,–,–,–,–,–,–,–,–,–,-2.4,–,–
CCC(C)C(=O)c1c2c(c3oc(=O)cc(-c4ccccc4)c3c1O)C=CC(C)(C)O2 (stereo not drawn),> 30,–,–,12.9,18.3,–,–,–,–,–,–,–,–,–
CCCC(=O)c1c2c(c3oc(=O)cc(-c4ccccc4)c3c1O)C=CC(C)(C)O2,> 30,–,–,9.4,14.3,–,–,–,–,–,–,–,–,–
CCCC(=O)c1c(O)c2c(c3c([C@@H](O)CC)cc(=O)oc13)OC(C)(C)C=C2 [DEACETYLMAMMEA E/BC CYCLO D],19.7,–,–,33.1,62.3,–,20.2,15.1,–,107,–,–,–,–
CCCC(=O)c1c(O)c(C/C=C(\C)CCC=C(C)C)c(O)c2c([C@@H](O)CC)cc(=O)oc12 [KAYEASSAMIN A],26.6,–,–,29.7,56.6,–,15,5,–,82.4,–,–,–,–
CCCC(=O)c1c(O)c(CC=C(C)C)c2oc(=O)cc(-c3ccccc3)c2c1O [MAMMEA A/AC],13,–,–,46.9,67.6,–,14.2,0.6,–,96.8,–,–,–,–
Oc1ccc(-c2nc(-c3ccncc3)c(-c3ccc(F)cc3)[nH]2)cc1 [SB-202190],16,–,–,36.8,70.2,–,–,–,–,81.4,–,–,–,–
CCC(C)C(=O)c1c(O)c(C/C=C(\C)CCC=C(C)C)c(O)c2c([C@@H](O)CC)cc(=O)oc12 (stereo partly drawn) [SURANGIN C],6.8,–,–,56.7,71.3,61.7,40.8,18.1,–,42.9,–,–,–,–

# Further lines, with some results ahead:
IC50 [3] [µM],inhibition [11],inhibition [12],SMILES,inhibition at 10 µM [1] [%],inhibition at 30 µM [2] [%],"viability at 18 h, 10 µM [4] [%]",inhibition at 3 µM [5] [%],inhibition at 1 µM [6] [%],"viability at 18 h, 3 µM [7] [%]","viability at 18 h, 30 µM [8] [%]",inhibition at 10 µM [9] [%],inhibition at 100 µM [10] [%],inhibition [13],inhibition [14]
3.8,–,–,O=C(/C=C/c1ccc(O)c(O)c1)OCCc1ccccc1 [CAFFEIC ACID PHENETHYL ESTER],98.4,100,76.4,45.7,5.4,–,15.6,–,–,–,–
6.1,–,–,CCCC(=O)c1c(O)c(CC=C(C)C)c2oc(=O)cc([C@@H](O)CC)c2c1O [KAYEASSAMIN E],67.1,63.8,42.8,38.8,38.7,–,42.2,–,–,–,–
6,–,–,CCC(C)C(=O)c1c(O)c(CC=C(C)C)c2oc(=O)cc([C@@H](O)CC)c2c1O (stereo partly drawn) [KAYEASSAMIN F],60.7,63.1,55.2,41.3,31.4,–,31.5,–,–,–,–
0.8,Dose-dependent effect,inactive,CC[C@H](O)c1cc(=O)oc2c(CC=C(C)C)c(O)c(C(=O)CC(C)C)c(O)c12 [KAYEASSAMIN G],81.5,72.3,–,55.9,51,–,83.7,–,–,Active,inactive
1.8,Dose-dependent effect,inactive,CCCC(=O)c1c(O)c(C/C=C(\C)CCC=C(C)C)c(O)c2c([C@H](CC)OC(C)=O)cc(=O)oc12 [MAMMEASIN A],88.1,92,24.1,72.9,27.5,56.4,10.2,–,–,Active,inactive
6.4,–,–,CC[C@H](OC(C)=O)c1cc(=O)oc2c(C(=O)CC(C)C)c(O)c(C/C=C(\C)CCC=C(C)C)c(O)c12 [MAMMEASIN B],64.7,88.2,20.2,31.1,0.6,60.3,13.6,–,–,–,–
1.3,Dose-dependent effect,inactive,CC(C)=CCc1c(O)c(C(=O)C(C)C)c(O)c2c(-c3ccccc3)cc(=O)oc12 [MESUOL],89.4,103,27.2,83.4,33.7,57.2,10.1,–,–,Active,inactive
5,–,–,CCC(C)C(=O)c1c(O)c(C/C=C(\C)CCC=C(C)C)c(O)c2c([C@H](CC)OC(C)=O)cc(=O)oc12 (stereo partly drawn) [SURANGIN B],74.3,91.1,42.3,35.7,8.5,67.1,18.1,–,–,–,–
6.2,–,–,CC[C@H](O)c1cc(=O)oc2c(C(=O)CC(C)C)c(O)c(C/C=C(\C)CCC=C(C)C)c(O)c12 [SURANGIN D],55.4,74,–,41.1,22.7,–,104,–,–,–,–
